According to PubChem BioAssay AID623898 (Johns Hopkins Ion Channel Center, 2012):
Several values for one entry are separate records, joined by “and”; a condition that tells them apart may be missing. Equal values may be shown once. Activity calls are given as the source filed them.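 Rule for the calls: active = over 50% block of current through the KCNK9 TASK-3 potassium channel at 10 µM compound; inactive = the rest.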

Target: Potassium channel subfamily K member 9 (Homo sapiens) (UniProt Q9NPC2)
Sequence (Q9NPC2 whole entry, looked up): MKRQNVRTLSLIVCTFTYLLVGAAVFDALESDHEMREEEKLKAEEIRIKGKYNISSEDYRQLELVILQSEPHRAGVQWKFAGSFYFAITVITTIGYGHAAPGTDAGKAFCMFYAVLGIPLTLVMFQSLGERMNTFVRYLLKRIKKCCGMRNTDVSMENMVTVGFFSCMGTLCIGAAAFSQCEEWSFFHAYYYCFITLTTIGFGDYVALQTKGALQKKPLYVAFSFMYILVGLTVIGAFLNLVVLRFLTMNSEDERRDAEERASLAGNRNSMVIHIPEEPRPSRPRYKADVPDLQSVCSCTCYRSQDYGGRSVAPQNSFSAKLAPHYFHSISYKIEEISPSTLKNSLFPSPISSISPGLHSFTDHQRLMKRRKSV
Assay: KCNK9 current inhibition by patch clamp, SAR follow-up, cell-based, automated electrophysiology, HEK293 (AID 623898)
Details: HEK293 KCNK9, QPatch automated patch clamp current
Procedure, shortened: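 material = HEK293 cells with tetracycline-inducible stable human KCNK9 expression | medium = 140 mM potassium external buffer, pH 7.40 | doses = cumulative compound concentration series on each cell | times = 5 min compound exposure per concentration | technique = automated whole-cell voltage clamp, current at -30 mV | read-out basis = per-cell IC50, Hill slope fixed at 1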

IC50	outcome	SMILES
6.66 µM		C[C@@H](C1CCCCC1)n1c(-c2ccco2)n[nH]c1=S
1.72 µM		CC(C1CC2CCC1C2)n1c(-c2cccc(N(C)C)c2)n[nH]c1=S (centres undefined)
8.48 µM		COc1ccccc1NC(=O)c1cccc(NC(=O)c2ccccc2)c1
2.38 µM		CCOc1ccccc1NC(=O)c1cccc(NC(=O)c2cccc(C)c2)c1
1.24 µM		CC(C1CC2CCC1C2)n1c(-c2ccccc2)n[nH]c1=S (centres undefined)
2.24 µM		Cc1cccc(C(=O)Nc2cccc(NC(=O)c3cccc(C)c3)c2)c1
0.18 µM		CCOc1ccccc1C(=O)Nc1cccc(NC(=O)c2ccccc2OC)c1
0.49 µM		CC(C1CC2CCC1C2)n1c(-c2ccco2)nn(CCc2ccncc2)c1=S (centres undefined)
2.52 µM		Cc1cccc(C(=O)Nc2cccc(NC(=O)c3ccccc3OCC(C)C)c2)c1
0.42 µM		COc1cccc(C(=O)Nc2cccc(NC(=O)c3ccccc3)c2)c1
	inactive	O=C(Nc1cccc(NC(=O)c2ccc(C(F)(F)F)cc2)c1)c1ccccc1
8.1 µM		O=C(Nc1cccc(NC(=O)C2CCCCC2)c1)c1ccccc1
0.96 µM		CC(C1CC2CCC1C2)n1c(-c2cccc(Cl)c2)n[nH]c1=S (centres undefined)
0.99 µM		Cc1cccc(C(=O)Nc2cccc(NC(=O)c3ccccc3OC(F)(F)F)c2)c1
0.41 µM and 0.68 µM		C[C@@H]([C@@H]1CC2CC[C@H]1C2)n1c(-c2ccsc2)n[nH]c1=S
0.52 µM		CCOc1ccccc1NC(=O)c1cccc(NC(=O)c2ccccc2C(F)(F)F)c1
0.38 µM		CCOc1ccccc1C(=O)Nc1cccc(NC(=O)c2cccc(C)c2)c1
0.95 µM		CC(C1CC2CCC1C2)n1c(-c2ccccc2Cl)n[nH]c1=S (centres undefined)
0.33 µM		COc1ccc(-c2n[nH]c(=S)n2C(C)C2CC3CCC2C3)cc1 (centres undefined)
2.14 µM		CCOc1ccccc1NC(=O)c1cccc(NC(=O)c2ccccc2)c1
0.71 µM		COc1ccccc1C(=O)Nc1cccc(NC(=O)c2ccccc2OC)c1
0.25 µM		CC(C1CC2CCC1C2)n1c(-c2ccccc2F)n[nH]c1=S (centres undefined)
0.25 µM and 0.23 µM		CC(C1CC2CCC1C2)n1c(-c2ccco2)n[nH]c1=S (centres undefined)
3.9 µM		CCOc1ccccc1NC(=O)c1cccc(NC(=O)CC2CCCC2)c1
	inactive	Cc1ccc(C(=O)Nc2cccc(NC(=O)c3ccccc3)c2)cc1
0.49 µM		CCOc1ccccc1C(=O)Nc1cccc(NC(=O)C2CCCC2)c1
4.73 µM		CCOc1ccccc1NC(=O)c1cccc(NC(=O)CC2CCCCC2)c1

IC50	outcome	SMILES
0.6 µM		COc1ccccc1C(=O)Nc1cccc(NC(=O)c2ccccc2OC(F)(F)F)c1
0.27 µM		Cc1ccccc1C(=O)Nc1cccc(NC(=O)c2ccccc2)c1
3.78 µM		S=c1[nH]nc(-c2ccco2)n1CC1CCCCC1
1.11 µM		CCOc1ccccc1NC(=O)c1cccc(NC(=O)C2CCCCC2)c1
5.48 µM		COc1ccc(CCSc2nnc(-c3ccco3)n2C(C)C2CC3CCC2C3)cc1OC (centres undefined)
0.68 µM		C[C@H](C1CCCCC1)n1c(-c2ccsc2)n[nH]c1=S
0.94 µM		CC(C1CC2CCC1C2)n1c(-c2ccoc2)n[nH]c1=S (centres undefined)
0.67 µM		COc1ccccc1C(=O)Nc1cccc(NC(=O)c2ccccc2C(C)C)c1
0.48 µM		Cc1cccc(C(=O)Nc2cccc(NC(=O)c3ccccc3C)c2)c1
0.41 µM		C[C@@H]([C@@H]1CC2CC[C@H]1C2)n1c(-c2ccco2)n[nH]c1=S
0.76 µM		Cc1cccc(-c2n[nH]c(=S)n2C(C)C2CC3CCC2C3)c1 (centres undefined)
6.1 µM		O=C(Nc1cccc(NC(=O)c2ccccn2)c1)c1ccccc1
	inactive	CC(C)n1c(-c2ccco2)n[nH]c1=S
0.28 µM		COc1cccc(-c2n[nH]c(=S)n2C(C)C2CC3CCC2C3)c1 (centres undefined)
0.96 µM		Cc1ccccc1-c1n[nH]c(=S)n1C(C)C1CC2CCC1C2 (centres undefined)
0.95 µM		Cc1cccc(C(=O)Nc2cccc(NC(=O)c3ccco3)c2)c1
1.49 µM		COc1ccccc1C(=O)Nc1cccc(NC(=O)c2cccc(C)c2)c1
0.62 µM		CC(C1CC2CCC1C2)n1c(-c2ccsc2)n[nH]c1=S (centres undefined)
2.1 µM		CCOc1ccccc1NC(=O)c1cccc(NC(=O)c2cccc(C(F)(F)F)c2)c1
3.16 µM		COc1ccccc1NC(=O)c1cccc(NC(=O)C2CCCC2)c1
	inactive	C[C@H]([C@@H]1CC2CC[C@H]1C2)n1c(-c2ccsc2)n[nH]c1=S
0.85 µM		O=C(Nc1cccc(NC(=O)c2ccccc2C(F)(F)F)c1)c1ccccc1
0.25 µM		CCOc1ccccc1C(=O)Nc1cccc(NC(=O)c2ccccc2C(F)(F)F)c1
1.04 µM		COc1ccccc1-c1n[nH]c(=S)n1C(C)C1CC2CCC1C2 (centres undefined)
0.51 µM		C[C@H](C1CCCCC1)n1c(-c2ccco2)n[nH]c1=S
1.49 µM		CCOc1ccccc1NC(=O)c1cccc(NC(=O)c2ccccc2OC(F)(F)F)c1
0.59 µM		CC(CC1CC2CCC1C2)n1c(-c2ccco2)n[nH]c1=S (centres undefined)
